TAAR1 agonist – human TAAR1 agonists, primary screen, Fluo-8 calcium fluorescence, CHO RD-HGA16 cells; AID 624467, 2012; Trace amine-associated receptor 1 (Homo sapiens), Q96RJ0; vehicle wells 0%, saturating PEA agonist 100%; activation, % at 3 µM; 0.99% of 360,000 active;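 active means activation above the mean activation of all test compounds in the run plus 3 SD, cut at about 38% in these data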
Target sequence (Q96RJ0 whole entry, looked up): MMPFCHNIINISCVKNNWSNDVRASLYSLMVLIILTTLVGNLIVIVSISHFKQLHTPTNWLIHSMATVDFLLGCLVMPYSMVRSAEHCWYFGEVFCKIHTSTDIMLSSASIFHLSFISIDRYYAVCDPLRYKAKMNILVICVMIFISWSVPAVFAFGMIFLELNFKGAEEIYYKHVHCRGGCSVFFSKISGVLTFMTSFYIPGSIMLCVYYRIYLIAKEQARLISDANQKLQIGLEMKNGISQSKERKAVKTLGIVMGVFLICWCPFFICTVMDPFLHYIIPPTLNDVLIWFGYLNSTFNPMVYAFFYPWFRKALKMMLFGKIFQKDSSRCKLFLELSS
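Assay system – CHO-derived RD-HGA16 cells with stable Gα16 and human TAAR1 · Compound dosing – one-point dosing at 3 µM (nominal) · Incubation – 17-24 h seeding, 75 min 37 °C dye, 30 min RT · Measured by – kinetic Fluo-8 calcium fluorescence · Control set – DMSO vehicle as 0%, PEA at EC100 as 100% · Repeats – single well for each compound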
TAAR1 antag – human TAAR1 antagonists, primary screen, Fluo-8 calcium fluorescence, CHO RD-HGA16 cells. Trace amine-associated receptor 1 (Homo sapiens), Q96RJ0. antagonist. inhibition, % at 3 µM. 1.5% of 360,000 active. AID 624466, 2012;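 active means inhibition above a per-plate cutoff, the mean inhibition of test compounds on that plate plus 3 SD, cut at about 49% in these data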;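 further: 0% = DMSO plus EC80 beta-PEA response and 100% = DMSO alone without agonist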
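Material: CHO RD-HGA16 cells bearing hTAAR1; compound dosing: one-point dosing, 3 µM nominal final; schedule: dye loading 75 min at 37 °C, then 30 min room temperature; measured by: calcium fluorescence with Fluo-8; control set: vehicle and agonist controls; replication: n of 1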
M4 PAM – human M4 muscarinic receptor positive allosteric modulators, primary screen, CHO-K1 cells, Fluo-8 calcium fluorescence. CHO-K1 hM4/Gqi5, ACh EC20; 0% = ACh EC20, 100% = maximal ACh. activation, % at 3 µM. 0.4% of 360,000 active. AID 624126, 2012;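 active means activation above its plate's cutoff, the mean activation of sample wells plus 3 SD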
M4 antag – human M4 muscarinic receptor antagonists, primary screen, CHO cells, Fluo-8 calcium fluorescence. Muscarinic acetylcholine receptor M4 (Homo sapiens), P08173. CHO-hM4 cells, ACh EC80. inhibition, % at 3 µM. 0.73% of 360,000 active;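 active means inhibition above its plate's cutoff, the mean inhibition of sample wells plus 3 SD, cut at about 27% in these data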;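 further: 0% = acetylcholine EC80 with DMSO and 100% = DMSO without agonist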
CHRM4 agonist – human M4 muscarinic receptor agonists, primary screen, CHO-K1 cells, Fluo-8 calcium fluorescence; Muscarinic acetylcholine receptor M4 (Homo sapiens), P08173; CHO-K1 hM4/Gqi5; vehicle 0%, full acetylcholine response 100%; activation, % at 3 µM; 0.14% of 360,000 active; AID 624127, 2012;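 active means activation above the run mean over all test wells plus 3 SD, cut at about 32% in these data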;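 further: peak over basal fluorescence ratio per well then scaled between controls; 0% = DMSO wells and 100% = acetylcholine at EC100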
nonsel antag count – nonselective antagonists in TAAR1 counter-screen cells, counter-screen for hTAAR1 antagonist project, cell-based, fluorescence, calcium; shares compounds with TAAR1 antag; counterscreen cell line, antagonist mode; inhibition, % at 3 µM; 77% of 2,400 active; in the data active means inhibition above about 22%;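 further: CHO-Ga16 host cells stimulated with ATP at an EC80 level; 0% = agonist EC80 plus vehicle and 100% = vehicle without agonist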
TAAR1 antag conf – human TAAR1 antagonists, retest of hits, confirmation, cell-based, fluorescence; shares compounds with TAAR1 antag; TAAR1-expressing cells, fluorescence antagonist read-out; inhibition, % at 3 µM; 40% of 2,400 active; AID 651785, 2012; in the data active means inhibition above about 49%;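 further: CHO-Ga16 host cells challenged with agonist PEA near its EC80; 0% = agonist at EC80 plus vehicle and 100% = vehicle with no agonist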
Ga16 nonsel ag – calcium activation in Ga16-expressing cells, counter-screen for TAAR1 antagonist project, cell-based, fluorescence; agonist counterscreen; 18% of 2,400 active; AID 651953, 2012; shares compounds with TAAR1 antag; activation, % at 3 µM; in the data active means activation above about 12%;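 further: 0% = vehicle wells and 100% = saturating stimulus response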
TAAR1 ag count – TAAR1 activation by candidate antagonists – cell-based, fluorescence, counter-screen for TAAR1 antagonist project; shares compounds with TAAR1 antag; hTAAR1 cell line, agonist mode; activation, % at 3 µM; 2% of 2,400 active; AID 651955, 2012; in the data active means activation above about 37%;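 further: CHO cells stably expressing TAAR1 with calcium dye readout; 0% = DMSO vehicle and 100% = full agonist response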
An asterisk follows results filed as active; · = not tested or not shown. Only some compounds are listed: those with a hit (about 3% of all), similar ones and a draw of the others.

SMILES | TAAR1 agonist | TAAR1 antag | M4 PAM | M4 antag | CHRM4 agonist | nonsel antag count | TAAR1 antag conf | Ga16 nonsel ag | TAAR1 ag count
CCn1c(NC(=O)c2cccc(Cn3cc(Cl)cn3)c2)nc2ccccc21 | 5 | 66* | -9 | -5 | 17 | 26* | 39 | 5 | 7
O=C(COc1ccc(Cl)cc1)Nc1cccc(-c2ccc(N3CCOCC3)nn2)c1 | 13 | 68* | -11 | 4 | 20 | 32* | 45 | 7 | 4
CCOc1ccc2nc(N(CCN(CC)CC)C(=O)c3ccc([N+](=O)[O-])cc3)sc2c1 | 0 | 0 | 13 | 13 | 1 | · | · | · | ·
CC(C)C(Cl)=NOC(=O)Nc1ccc(S(N)(=O)=O)cc1 | 1 | -8 | -2 | 1 | 0 | · | · | · | ·
CCc1nc2ccc(C(=O)NCCCN3CCCC3=O)cn2c1N(CC)CCOC | 1 | 6 | 4 | -4 | 1 | · | · | · | ·
O=C(NNC(=S)NC(=O)c1ccccc1[N+](=O)[O-])c1ccccc1O | 5 | -11 | 6 | 4 | 0 | · | · | · | ·
Cc1ccccc1CN1CCN(C(=O)c2cc(-c3ccncc3)nc3ccccc23)CC1 | 12 | 71* | -11 | 24 | 17 | 35* | 46 | 9 | 9
O=C(C(=O)N1CCC(CNS(=O)(=O)c2cc(C(F)(F)F)cc(C(F)(F)F)c2)CC1)c1cccs1 | -2 | -11 | · | · | · | · | · | · | ·
O=C(CSc1ncnc2scc(-c3ccccc3)c12)N1CCN(c2ccccc2F)CC1 | 0 | 20 | -2 | -5 | 0 | · | · | · | ·
COc1cccc(CNC(=O)[C@H]2CCCN2C(=O)[C@H]2CCCN2)c1 | 3 | -16 | · | · | · | · | · | · | ·
Cc1cccc(C(=O)Nc2cccc(C(=O)N/N=C/c3ccncc3)c2)c1 | 13 | 48 | -8 | -3 | 13 | · | · | · | ·
O=C1N[C@@H](c2ccccc2)COC(=O)[C@@H](Cc2ccc(F)cc2)C/C=C\C[C@H]1CC(=O)N(CCO)Cc1ccccc1 | 31 | 59* | 7 | 0 | 21 | 37* | 58* | 14* | 13
CCOC(=O)Cc1csc(N/N=C\c2cccc(Br)c2)n1 | 0 | -2 | 8 | -14 | 1 | · | · | · | ·
CCOc1ccc(N(C(C)C(=O)N/N=C(\C)c2cccc(NC(=O)c3ccccc3)c2)S(C)(=O)=O)cc1 (stereo unspecified) | 17 | 54* | -2 | -15 | 7 | 29* | 43 | 7 | 5
COC(=O)[C@@]12C[C@@H](CC(=O)NCc3ccc(OC)c(OC)c3)C(=O)N(Cc3ccco3)C1=CCC(C)(C)C2 | -1 | -39 | 4 | -2 | 6 | · | · | · | ·
O=C(NC1CCCC1)C1C(c2ccc(C(F)(F)F)cc2)=Nc2ccccc2N1C(=O)c1ccccc1 (stereo unspecified) | -1 | -34 | -2 | -10 | 0 | · | · | · | ·
COC(=O)c1cc2c(c3c4cc(F)ccc4n(S(=O)(=O)c4ccc(OC)cc4)c13)C(=O)N(C)C2 | -1 | 14 | · | · | · | · | · | · | ·
COc1ccc(C(=O)N2CCC(C)(C(=O)O)C2)cc1OC (stereo unspecified) | 1 | 3 | -4 | 13 | 0 | · | · | · | ·
Cc1ccc(C(O)c2ncc(-c3ccccc3Cl)[nH]2)c(C)c1 (stereo unspecified) | 5 | -21 | 3 | 1 | 2 | · | · | · | ·
COc1cc(C(=O)NCCc2c[nH]c3ccccc23)ccc1OCc1c(C)noc1C | 16 | 63* | -11 | -7 | 16 | 31* | 48 | 10 | 8
O=C(Nc1cccc(-c2nc3ccccc3o2)c1)c1cccnc1 | 10 | 67* | -9 | 6 | 13 | 23* | 35 | 10 | 7
O=C(/C=C/c1cccc([N+](=O)[O-])c1)Nc1cccc(NC(=O)c2ccco2)c1 | 12 | 26 | -13 | 4 | 17 | · | · | · | ·
CCc1cccc(NC(=O)CSCc2cc(=O)[nH][nH]2)c1 | -3 | 105* | 5 | 2 | -1 | 12 | 6 | 1 | 0
NCCC(=O)N1c2ccccc2Sc2ccccc21 | 7 | -17 | -9 | 6 | 2 | · | · | · | ·
CC(=O)O[C@@H]1C=C[C@@H](C#Cc2ccc(C(C)(C)C)cc2)O[C@@H]1COC(=O)NCc1ccccc1 | 3 | -20 | · | · | · | · | · | · | ·
SMILES | TAAR1 agonist | TAAR1 antag | M4 PAM | M4 antag | CHRM4 agonist | nonsel antag count | TAAR1 antag conf | Ga16 nonsel ag | TAAR1 ag count
CCOC(=O)C1=C(COC(=O)/C=C/c2cccc(OC)c2)NC(=O)NC1C (stereo unspecified) | 17 | 67* | -8 | 6 | 19 | 22* | 53* | 9 | 14
CC1=C2C3OC(=O)C(C)C3CCC2(C)C=CC1=NO (stereo unspecified) | 1 | 6 | -4 | 5 | 4 | · | · | · | ·
CS(=O)(=O)N1CCN(c2ccccc2NC(=S)NC(=O)c2ccco2)CC1 | 16 | 49* | 1 | -14 | 2 | 29* | 44 | 9 | 8
FC(F)Sc1ccc(NC(=S)N2CCN(c3ccccn3)CC2)cc1 | 5 | 33 | -16 | 6 | 20 | · | · | · | ·
CC(=O)c1ccccc1NC(=O)COC(=O)c1cc(C)oc1C | 34 | 54* | -1 | 4 | 0 | 4 | 10 | 0 | 5
CCOc1ccc2[nH]c(C(=O)N/N=C/c3ccc(OC)cc3)cc2c1 | 9 | 70* | -2 | -7 | 15 | 22* | 55* | 8 | 5
O=C(Nc1ccc(Cn2cccn2)cc1)c1ccc(COc2ccccc2Br)cc1 | 6 | 88* | -5 | 11 | 7 | 37* | 66* | 7 | 7
Cc1ccsc1/C=N/Nc1nc(Cl)c(Cl)cc1Cl | 1 | -24 | -6 | 11 | -1 | · | · | · | ·
Cc1[nH]c2ccccc2c1CC(=O)Nc1ccc(Nc2cccnc2)c(-c2cc(F)cc(F)c2)c1 | 3 | 2 | · | · | · | · | · | · | ·
O=C(COc1ccc(Cl)cc1)Nc1ccc2c(c1)CCC2 | -2 | 10 | 0 | 9 | 0 | · | · | · | ·

Screens: PubChem BioAssay, The Scripps Research Institute Molecular Screening Center
